SR-BI uptake up = activators of SR-BI mediated DiI-HDL uptake, primary screen, ldlA[mSR-BI] CHO cells, DiI fluorescence | 0.096% of 320,000 active | 3 h; 100 = double the neutral-control signal | activation, % at 12.5 µM;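 active = mean replicate activation of at least 60% and every replicate at or above 60%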;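 note: 0% = median plate neutral-control signal and 100% = twice that signal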
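Test system: SR-BI-overexpressing, LDLR-lacking CHO cells; Also added: labelled HDL, 10 µg/mL; Measured by: bottom-read cell fluorescence after medium removal, ex 550/em 595 nm; Timing: 3 h uptake period with compound, 37 °C; Buffer or medium: F12, 0.5% BSA, 25 mM HEPES; Doses: single compound concentration, delivered by pin transfer.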
CaV13 FRET inh = Disruptors of the CACNA1D IQ motif to Ca2+-dependent inactivation inhibitor domain association, primary screening, Förster resonance energy transfer in intact living … | HEK cells, CFP/YFP FRET ICDI-IQ, plate reader, 10 min; percent FRET-ratio fall versus neutral wells | inhibition, % at 12.3 µM | 0.098% of 340,000 active | AID 743397;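 active = mean replicate inhibition of at least 30% and at least 1% of replicates passing that level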;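 note: 0% = median of the neutral control wells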
FN deposition inh = inhibitors of fibronectin matrix deposition, primary screen, AH1F cells, Alexa488-fibronectin fluorescence, plate reader. AH1F fibroblasts, overnight. inhibition, % at 12.6 µM. 0.086% of 350,000 active. AID 743247, 2014;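 active = mean inhibition across replicates of 30% or more, regardless of how many single replicates reach that level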;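 note: positive control wells lacked labelled fibronectin entirely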
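Measured by – fluorescence 485/525 nm · System – AH1F fibroblast monolayer, labelled fibronectin deposition · Amount – 10000 cells per well · Buffer or medium – serum-reduced DMEM (2% serum) · Doses – single dose, pinned · Also added – fluorescent fibronectin at 24 nM final · Schedule – 1 h cell attachment, overnight exposure to compound and label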
Efflux pump inh = inhibitors of Candida efflux pumps in yeast, primary screen, S. cerevisiae, Nile Red, multiplex. 0.44% of 330,000 active. S. cerevisiae Candida pump triplex. AID 485275, 2010. inhibition, % at 10 µM;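 active = plate passing quality check with inhibition over a set limit, or well fluorescence over plate mean plus 4 SD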;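 note: Nile Red retained in pooled yeast measured as flow cytometry median fluorescence; 0% = buffer negative control and 100% = Enniatin B positive control; higher means more Nile Red kept so more efflux inhibition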
SR-BI DiI inh = inhibitors of SR-BI mediated HDL lipid uptake, primary screen, ldlA[mSR-BI] cells, fluorescence, single point | ldlA[mSR-BI] CHO cells, DiI-HDL uptake fluorescence, 3 h | inhibition, % at 12.5 µM | 0.96% of 320,000 active;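 active = mean replicate inhibition of at least 70% and a set share of replicates each scoring 70 or more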;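 note: 0% = median of neutral control wells and 100% = median of positive control wells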
The depositor's hits bear a star; ? = inconclusive; . = not tested or not shown; ! = not active in a repeat. Rows were chosen to be rich in hits. Some 1.2% of all compounds tested hit in one or more screens of this group.

SMILES	SR-BI uptake up	CaV13 FRET inh	FN deposition inh	Efflux pump inh	SR-BI DiI inh
Cc1ccc(N2C(=O)C3C(C(=O)c4ccccc4)=NN(c4ccccc4)C3C2=O)cc1 (configuration not stated)	44	-14	-3	-1	-44
C[C@H](CO)N1C[C@H](C)[C@H](CN(C)C(=O)c2cnccn2)Oc2ncc(-c3cccc(C#N)c3)cc2C1=O	.	.	-13	.	.
COc1ccc(Nc2nc(-c3ccccc3)nc3ccccc23)c(OC)c1	-76	8	18	0	76*
O=C(NCc1ccco1)c1cc2nc(-c3ccc4c(c3)OCO4)cc(C(F)(F)F)n2n1	-72	-9	.	0	72*
CCOC(=O)c1ccc(S(=O)(=O)NC2CC2)cc1	.	-7	-8	0	.
CSCCC(NC(=O)c1ccc(Cl)cc1Cl)C(=O)N1CCN(C(=O)c2ccccc2)CC1 (configuration not stated)	-78	-7	16	.	78*
C[C@@H]1CCCCO[C@@H](CN(C)C(=O)NC2CCCCC2)[C@@H](C)CN([C@H](C)CO)C(=O)c2cc(NS(=O)(=O)c3ccccc3)ccc2O1	.	.	-11	.	.
O=C(Nc1cccc(S(=O)(=O)NCc2ccco2)c1)c1cc(-c2ccc(F)cc2)nc2ccccc12	-74	-2	-9	1	74*
Cn1nc(-c2ccc(Cl)cc2)c2cc(C(=O)NCC3CCCO3)sc21 (configuration not stated)	-87	?	15	0	87*
O=C(N/N=C/c1sc2ccccc2c1O)c1ccccc1	-118	.	.	0	118*
CCCC(=O)Nc1ccc(C(=O)Nc2ccc([N+](=O)[O-])cc2OC)cc1	-77	-4	-4	0	77*
O=C(Nc1cccc(Cl)c1)c1ccc(NCCCN2CCOCC2)c([N+](=O)[O-])c1	-71	.	.	0	71*
CO[C@H]1CN(C)C(=O)c2cc(NC(=O)Nc3cc(Cl)cc(Cl)c3)ccc2OC[C@H](C)NC[C@H]1C	.	.	32*!	.	.
COCC(=O)Nc1ccc2c(c1)[C@H]1C[C@@H](CC(=O)NCc3cc(F)ccc3F)O[C@@H](CO)[C@H]1O2	.	.	2	.	.
CO[C@@H](C(=O)N(C)C[C@@H]1OCc2ccccc2-c2c(n(C)c3ccccc23)C(=O)N([C@@H](C)CO)C[C@@H]1C)c1ccccc1	.	.	-10	.	.
COc1cc(C(=O)OCCCN2CCCN(CCCOC(=O)c3cc(OC)c(OC)c(OC)c3)CC2)cc(OC)c1OC	-81	-6	-1	0	81*
C=CCc1c(C)nc(-c2ccccc2)nc1N/N=C/c1ccccc1	-61	-2	-1	0	61
COc1cc(OC)cc(C(=O)Nc2cccc(NC(C)=O)c2)c1	-25	-5	-1	0	25
FC(F)(F)CN1CC2C(c3ccc(Br)cc3)C(C1)N2CC(F)(F)F (configuration not stated)	.	.	-16	.	.
Cc1ccc(NC(=O)Nc2ccc3c(c2)C(=O)N(C)[C@H]2CC[C@@H](CC(=O)O)O[C@@H]2CO3)cc1	.	.	1	.	.
CC(C)NC(=O)N(C)C[C@H]1Oc2ccc(NS(C)(=O)=O)cc2CC(=O)N(C)C[C@@H]1C	.	.	10	.	.
Cc1nc(C2CCC3C4CCC5=CC(=O)CC[C@]5(C)C4CC[C@]23C)cs1 (some centres not stated)	.	-4	-4	2.0*	.
Cc1ncc(CO)c(/C=N/NC(=O)c2cc3c(s2)CCCC3)c1O	-104	15	3	0	104*
CCCCn1c(Oc2ccc(C(=O)OC)cc2)nc2c1c(=O)n(C)c(=O)n2C	-92	.	.	0	92*
COc1cc(Br)cc(/C=C/c2ccc3cccc(O)c3n2)c1O	-91	-19	-9	0	91*
COc1ccc(-c2nc(NC(=O)c3[nH]c(C)c(C(C)=O)c3C)sc2C)cc1	-76	-2	-8	0	76*
O=[N+]([O-])c1ccc(NN=Cc2ccc(O)cc2O)nc1	-46	-24	4	.	46
C[C@H](CO)N1C[C@H](C)[C@H](CN(C)C(=O)Nc2cc(F)ccc2F)Oc2cc(/C=C/c3ccccc3)ccc2S1(=O)=O	.	.	19	.	.
CNS(=O)(=O)c1ccc(N2CCCC2)c([N+](=O)[O-])c1	.	6	0	0	.

From PubChem
